Test results: ChEMBL document CHEMBL3352121, “Modulation of Activity Profiles for Largazole-Based HDAC Inhibitors through Alteration of Prodrug Properties” (ACS Med Chem Lett, 2014); call rule not given here

Key:
[1] = Antiproliferative activity against human HCT116 cells after 48 hrs in absence of DTT by MTT assay; assay type: functional, cell-based; details: HCT-116, 48 h
Histone deacetylase 5 [2] = target: T1, Histone deacetylase 5 (Homo sapiens, UniProt Q9UQL6); experiment: Inhibition of HDAC5 (unknown origin) at 1 uM incubated for 30 mins in presence of BSA and in absence of DTT by fluorescence assay
Method in brief: (§1)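 Purified-HDAC assay, single point: percent inhibition read at 1 μM, the highest concentration tested.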

Histone deacetylase 4 [3] = target: T2, Histone deacetylase 4 (Homo sapiens, UniProt P56524); experiment: Inhibition of HDAC4 (unknown origin) incubated for 30 mins in presence of BSA and in absence of DTT by fluorescence assay
Histone deacetylase 9 [4] = target: T3, Histone deacetylase 9 (Homo sapiens, UniProt Q9UKV0); experiment: Inhibition of HDAC9 (unknown origin) at 1 uM incubated for 30 mins in presence of BSA and in absence of DTT by fluorescence assay; method in brief: as §1
Histone deacetylase 7 = target: T4, Histone deacetylase 7 (Homo sapiens, UniProt Q8WUI4); experiment: Inhibition of HDAC7 (unknown origin) incubated for 30 mins in presence of BSA and in absence of DTT by fluorescence assay
T4 sequence (Q8WUI4 whole entry): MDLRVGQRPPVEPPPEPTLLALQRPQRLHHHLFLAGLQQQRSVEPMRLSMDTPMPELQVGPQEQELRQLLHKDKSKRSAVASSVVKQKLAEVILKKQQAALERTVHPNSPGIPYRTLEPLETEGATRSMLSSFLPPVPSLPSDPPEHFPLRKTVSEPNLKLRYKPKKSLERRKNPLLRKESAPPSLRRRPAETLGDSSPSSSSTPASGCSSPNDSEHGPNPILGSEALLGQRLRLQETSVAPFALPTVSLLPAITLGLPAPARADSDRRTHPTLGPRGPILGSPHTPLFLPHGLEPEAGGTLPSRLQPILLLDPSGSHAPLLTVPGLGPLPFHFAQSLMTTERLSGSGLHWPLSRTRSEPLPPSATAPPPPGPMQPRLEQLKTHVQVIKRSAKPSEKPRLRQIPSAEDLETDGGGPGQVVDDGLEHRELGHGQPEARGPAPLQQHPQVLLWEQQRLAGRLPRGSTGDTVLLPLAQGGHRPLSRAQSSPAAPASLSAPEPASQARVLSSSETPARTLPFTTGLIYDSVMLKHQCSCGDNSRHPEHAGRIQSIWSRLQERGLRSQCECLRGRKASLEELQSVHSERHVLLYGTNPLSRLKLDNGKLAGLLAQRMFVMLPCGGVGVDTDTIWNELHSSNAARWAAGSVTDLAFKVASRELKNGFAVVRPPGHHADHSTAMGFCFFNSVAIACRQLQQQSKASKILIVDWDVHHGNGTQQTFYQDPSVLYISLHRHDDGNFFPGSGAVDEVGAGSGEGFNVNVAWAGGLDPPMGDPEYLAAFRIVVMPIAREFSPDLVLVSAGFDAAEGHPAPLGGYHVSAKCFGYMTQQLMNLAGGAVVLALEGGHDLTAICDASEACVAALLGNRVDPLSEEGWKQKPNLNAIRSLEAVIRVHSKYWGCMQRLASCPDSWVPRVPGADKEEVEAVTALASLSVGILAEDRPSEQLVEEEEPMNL

Histone deacetylase 4 [5] = target: T2, Histone deacetylase 4; experiment: Inhibition of HDAC4 (unknown origin) at 1 uM incubated for 30 mins in presence of BSA and in absence of DTT by fluorescence assay; method in brief: as §1
Histone deacetylase 9 [6] = target: T3, Histone deacetylase 9; experiment: Inhibition of HDAC9 (unknown origin) incubated for 30 mins in presence of BSA and in absence of DTT by fluorescence assay
Histone deacetylase 5 [7] = target: T1, Histone deacetylase 5; experiment: Inhibition of HDAC5 (unknown origin) incubated for 30 mins in presence of BSA and in absence of DTT by fluorescence assay
[8] = target: T5, Histone deacetylase 7 (Homo sapiens) (UniProt Q8WUI4); experiment: Inhibition of HDAC7 (unknown origin) at 1 uM incubated for 30 mins in presence of BSA and in absence of DTT by fluorescence assay; method in brief: as §1
T5 sequence (whole entry): T4 sequence (Q8WUI4 whole entry)

T2 sequence (P56524 whole entry): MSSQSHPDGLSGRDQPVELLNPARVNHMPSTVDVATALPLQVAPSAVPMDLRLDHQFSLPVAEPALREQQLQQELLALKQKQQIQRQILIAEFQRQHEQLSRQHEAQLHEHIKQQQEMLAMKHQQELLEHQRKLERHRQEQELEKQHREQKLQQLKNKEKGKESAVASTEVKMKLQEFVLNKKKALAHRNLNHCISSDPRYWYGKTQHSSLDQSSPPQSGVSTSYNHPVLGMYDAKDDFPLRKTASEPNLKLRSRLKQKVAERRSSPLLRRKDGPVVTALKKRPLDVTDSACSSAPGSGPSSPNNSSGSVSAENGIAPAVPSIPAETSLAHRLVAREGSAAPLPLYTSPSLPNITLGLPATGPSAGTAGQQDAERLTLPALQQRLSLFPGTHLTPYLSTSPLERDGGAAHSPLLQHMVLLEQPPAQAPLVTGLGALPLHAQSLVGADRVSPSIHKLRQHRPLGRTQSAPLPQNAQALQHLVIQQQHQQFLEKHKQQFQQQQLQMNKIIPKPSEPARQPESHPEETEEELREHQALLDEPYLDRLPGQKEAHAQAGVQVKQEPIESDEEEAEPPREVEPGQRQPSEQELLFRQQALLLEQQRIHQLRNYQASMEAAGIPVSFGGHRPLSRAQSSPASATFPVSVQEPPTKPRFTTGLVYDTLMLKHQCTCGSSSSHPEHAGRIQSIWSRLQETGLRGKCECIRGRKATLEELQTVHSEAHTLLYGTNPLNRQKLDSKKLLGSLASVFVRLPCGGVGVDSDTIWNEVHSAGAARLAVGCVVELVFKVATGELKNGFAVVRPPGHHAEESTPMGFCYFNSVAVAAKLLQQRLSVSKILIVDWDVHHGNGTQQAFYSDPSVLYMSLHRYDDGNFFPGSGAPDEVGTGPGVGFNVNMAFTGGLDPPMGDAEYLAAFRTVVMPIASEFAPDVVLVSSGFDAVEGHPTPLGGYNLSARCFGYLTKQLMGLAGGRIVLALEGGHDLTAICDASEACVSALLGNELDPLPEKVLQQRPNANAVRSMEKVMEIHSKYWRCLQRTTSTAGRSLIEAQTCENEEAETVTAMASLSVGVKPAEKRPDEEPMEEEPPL
T3 sequence (Q9UKV0 whole entry): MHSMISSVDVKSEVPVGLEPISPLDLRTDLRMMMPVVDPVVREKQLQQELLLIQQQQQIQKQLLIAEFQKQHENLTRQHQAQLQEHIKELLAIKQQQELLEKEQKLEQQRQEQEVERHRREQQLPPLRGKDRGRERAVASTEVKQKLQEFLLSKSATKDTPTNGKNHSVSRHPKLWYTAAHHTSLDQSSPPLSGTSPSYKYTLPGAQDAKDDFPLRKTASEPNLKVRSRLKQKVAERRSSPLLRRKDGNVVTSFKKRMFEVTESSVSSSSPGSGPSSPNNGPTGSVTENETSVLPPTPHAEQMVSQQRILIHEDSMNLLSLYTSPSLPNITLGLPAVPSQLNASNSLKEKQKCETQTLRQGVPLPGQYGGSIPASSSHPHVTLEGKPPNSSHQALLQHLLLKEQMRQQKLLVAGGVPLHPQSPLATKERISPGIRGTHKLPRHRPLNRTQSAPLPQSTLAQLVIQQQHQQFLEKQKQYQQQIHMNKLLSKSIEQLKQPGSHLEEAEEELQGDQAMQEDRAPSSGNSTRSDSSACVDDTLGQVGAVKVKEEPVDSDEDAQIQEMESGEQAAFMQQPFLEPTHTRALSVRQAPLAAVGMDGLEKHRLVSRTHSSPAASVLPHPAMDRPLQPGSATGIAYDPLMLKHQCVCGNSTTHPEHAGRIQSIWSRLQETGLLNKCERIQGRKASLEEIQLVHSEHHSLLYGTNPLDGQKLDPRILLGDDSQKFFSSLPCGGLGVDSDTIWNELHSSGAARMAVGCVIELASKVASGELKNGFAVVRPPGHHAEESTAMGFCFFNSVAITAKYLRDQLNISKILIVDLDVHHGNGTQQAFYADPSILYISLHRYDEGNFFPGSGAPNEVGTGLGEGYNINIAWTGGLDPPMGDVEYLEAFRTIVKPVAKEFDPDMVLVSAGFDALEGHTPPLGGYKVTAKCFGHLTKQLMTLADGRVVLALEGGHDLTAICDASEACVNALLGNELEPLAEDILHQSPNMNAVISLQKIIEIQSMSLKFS
T1 sequence (Q9UQL6 whole entry): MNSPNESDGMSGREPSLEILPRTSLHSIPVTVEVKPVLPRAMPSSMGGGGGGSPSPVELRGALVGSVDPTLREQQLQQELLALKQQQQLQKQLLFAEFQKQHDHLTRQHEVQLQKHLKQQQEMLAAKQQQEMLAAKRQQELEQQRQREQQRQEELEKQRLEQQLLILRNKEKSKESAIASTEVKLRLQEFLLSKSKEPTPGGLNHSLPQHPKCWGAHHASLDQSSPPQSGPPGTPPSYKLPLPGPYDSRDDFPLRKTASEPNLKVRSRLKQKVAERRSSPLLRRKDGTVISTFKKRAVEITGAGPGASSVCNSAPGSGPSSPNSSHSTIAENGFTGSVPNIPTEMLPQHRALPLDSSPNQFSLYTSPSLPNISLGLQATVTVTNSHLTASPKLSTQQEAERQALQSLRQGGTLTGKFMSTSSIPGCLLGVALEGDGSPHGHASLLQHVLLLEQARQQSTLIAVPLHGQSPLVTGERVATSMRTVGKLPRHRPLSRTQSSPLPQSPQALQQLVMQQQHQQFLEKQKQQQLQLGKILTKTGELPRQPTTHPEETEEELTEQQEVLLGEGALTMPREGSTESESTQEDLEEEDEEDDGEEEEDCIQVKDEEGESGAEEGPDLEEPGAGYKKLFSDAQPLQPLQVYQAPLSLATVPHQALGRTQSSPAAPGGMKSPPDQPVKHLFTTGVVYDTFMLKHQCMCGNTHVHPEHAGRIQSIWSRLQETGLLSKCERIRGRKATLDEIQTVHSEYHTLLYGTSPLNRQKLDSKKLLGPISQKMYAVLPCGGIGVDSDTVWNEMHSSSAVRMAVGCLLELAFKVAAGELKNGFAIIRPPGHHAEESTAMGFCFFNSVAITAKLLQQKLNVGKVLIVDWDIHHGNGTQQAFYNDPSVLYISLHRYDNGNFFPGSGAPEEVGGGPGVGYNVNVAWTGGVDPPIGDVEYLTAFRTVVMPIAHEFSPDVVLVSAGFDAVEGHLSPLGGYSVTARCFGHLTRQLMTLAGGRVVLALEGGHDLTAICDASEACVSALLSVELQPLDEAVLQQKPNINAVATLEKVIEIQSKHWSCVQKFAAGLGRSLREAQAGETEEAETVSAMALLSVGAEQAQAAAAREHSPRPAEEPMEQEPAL

CC(C)[C@H]1NC(=O)[C@]2(C)CSC(=N2)c2csc(n2)CNC(=O)C[C@@H](/C=C/CCS)OC1=O [LARGAZOLE THIOL]
IC50 [1]: 5.9 nM
inhibition (Histone deacetylase 5 [2]): < 20%
IC50 (Histone deacetylase 4 [3]): Not Active
inhibition (Histone deacetylase 9 [4]): < 20%
IC50 (Histone deacetylase 7): Not Active
inhibition (Histone deacetylase 4 [5]): < 20%
IC50 (Histone deacetylase 9 [6]): Not Active
IC50 (Histone deacetylase 5 [7]): Not Active
inhibition [8]: < 20%
